Experimental data published in paper PMC3008401 (The Journal of infectious diseases, 2010).
Counter-ions that a name gives are not always drawn. Like-named read-outs stand apart in the source and are kept apart here.

Columns and labels:
[1] = tested on: genotype 1b replicon cells; details: read-out: CC50 Measured by others (1b genotype); cited from earlier work
[2] = assay type: cell-based; details: human
Outline: (§1)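 Huh-7.5 cells electroporated with in vitro transcribed luciferase replicon RNA (genotype 1b Bart79I-luc for line 1; full-length genotype 2a FL-J6/JFH-5′C19Rluc2AUbi for line 2). Seeded at ~2–3×10^4 cells/well, medium changed at 24 h then daily, serial compound dilutions, 4 replicates. At 72 h: 10% alamarBlue, 2 h at 37°C, fluorescence read. Normalized to untreated or DMSO controls. Mean ± SD.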

HCV J6-JFH (genotype 2a) = assay type: cell-based, Hepatitis C virus; details: SCH503034 alone at 2.5μM, 72hr
[3] = assay type: cell-based; details: human; remark: listed apart in the source
Outline: as §1

[4] = estimated from preclinical animal data; cited from earlier work

Row | SMILES | CC50 [1] [µM] | CC50 at 72 h [2] [µM] | other results
1 | CNC(=O)c1c(-c2ccc(F)cc2)oc2cc(N(CCO)S(C)(=O)=O)c(C3CC3)cc12 [HCV-796] | > 100 |  | 
2 | CC(C)(C)OC(=O)N[C@H]1CCCCC/C=C\[C@@H]2C[C@@]2(C(=O)NS(=O)(=O)C2CC2)NC(=O)[C@@H]2C[C@@H](OC(=O)N3Cc4cccc(F)c4C3)CN2C1=O [ITMN-191] | > 50 |  | 
3 | CC(C)[C@H](N)C(=O)O[C@@H]1[C@@H](CO)O[C@@H](n2ccc(N)nc2=O)[C@]1(C)O [NM-283, valopicitabine] | > 100 |  | 
4 | NC(=O)c1ncn([C@@H]2O[C@H](CO)[C@@H](O)[C@H]2O)n1 [Ribavirin] |  | > 100 | 
5 | CC(C)(C)NC(=O)N[C@H](C(=O)N1C[C@H]2[C@@H]([C@H]1C(=O)NC(CC1CCC1)C(=O)C(N)=O)C2(C)C)C(C)(C)C (stereo partly drawn) [SCH-503034, Boceprevir] | > 100 | > 100 | decrease of viral replication (HCV J6-JFH (genotype 2a)): ~ 1 log; CC50 at 72 h [3]: > 100 µM
6 | CCC[C@H](NC(=O)[C@@H]1[C@H]2CCC[C@H]2CN1C(=O)[C@@H](NC(=O)[C@@H](NC(=O)c1cnccn1)C1CCCCC1)C(C)(C)C)C(=O)C(=O)NC1CC1 [VX-950, Telaprevir] | 26.7 to 82 |  | 
7 | Clc1ccc(Cn2c(CN3CCCC3)nc3ccccc32)cc1 [clemizole, clemizole hydrochloride] |  | 35 ± 0.5 | CC50 at 72 h [3]: 40 ± 5 µM; no observed adverse events level (NOAEL) [4]: 100 mg/kg/day
